High-throughput results from PubChem.
S1P3 agonist = agonists of human S1P3 receptor; S1P3 NFAT-BLA reporter cells, agonism, FRET ratio; relative to 1 µM S1P, basal subtracted; activation, % at 4.5 µM; Q99500; 0.1% of 60,000 active;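 active = activation above the screen-wide mean plus 3 SD, cut at about 4.5% in these data, passing the limit was not always enough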
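Measure – % activation relative to 1 µM S1P (100%), per plate · System – stable CHO line with human S1P3, Gα16, NFAT-BLA reporter · Timing – cells plated overnight, compound 4 h 37 °C, substrate 2 h RT · Technique – fluorescent BLA substrate, ex 405 nm, em 460/535 nm ratio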
HTR1A agonist = 5-HT1a (human) receptor agonism; activation, % at 10 µM; AID 567; 0.56% of 65,000 active; P08908; CHO 5-HT1a Ga15 NFAT-bla reporter, FRET ratio; 0% basal, 100% maximal reference agonist;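 active = activation above the screen-wide mean activation plus 3 SD, cut at about 19% in these data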;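 note: 0% = DMSO wells and 100% = 5-CT at EC100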
Target sequence (P08908 whole entry, looked up): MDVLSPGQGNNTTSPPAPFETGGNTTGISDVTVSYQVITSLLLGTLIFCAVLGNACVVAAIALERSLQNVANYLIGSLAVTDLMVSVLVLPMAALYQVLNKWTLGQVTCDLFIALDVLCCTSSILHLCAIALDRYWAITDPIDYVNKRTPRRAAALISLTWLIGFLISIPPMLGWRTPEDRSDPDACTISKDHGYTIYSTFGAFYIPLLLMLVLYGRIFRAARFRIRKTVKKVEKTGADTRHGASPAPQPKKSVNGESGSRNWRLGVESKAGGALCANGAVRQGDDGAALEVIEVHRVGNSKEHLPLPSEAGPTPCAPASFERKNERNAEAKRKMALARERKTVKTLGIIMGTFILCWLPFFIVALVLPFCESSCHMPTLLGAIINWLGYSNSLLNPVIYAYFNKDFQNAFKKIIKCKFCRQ
5HT1E ag = activates the human 5-HT1E serotonin receptor; P28566; CHO 5-HT1E Ga15 NFAT-bla reporter, FRET; 0% DMSO wells, 100% control agonist wells; activation, % at 6 µM; 0.69% of 65,000 active; AID 574;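 active = activation above a set limit, the screen-wide mean activation plus 3 SD, cut at about 8.5% in these data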;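 note: 100% = positive control agonist at 1 µM giving full maximal response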
5HT1E antag = antagonists of human 5-HT1E serotonin receptor | P28566 | inhibition, % at 6 µM | AID 571 | CHO 5-HT1E Ga15 NFAT-bla reporter, FRET, antagonist | 0.99% of 65,000 active;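 active = inhibition above a set limit, the mean inhibition across every tested compound plus 3 SD, cut at about 29% in these data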;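 note: signal is the 460 over 535 nm emission ratio of beta-lactamase substrate; 0% = agonist plus DMSO wells and 100% = wells without agonist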
5-HT1A blocker = antagonists of human 5-HT1a serotonin receptor; P08908; CHO 5-HT1a Ga15 NFAT-bla reporter, antagonist mode; inhibition, % at 10 µM; 0.68% of 62,000 active; AID 612;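 active = inhibition above the mean of all tested compounds plus 3 SD, cut at about 43% in these data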;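 note: receptor stimulated by 5-CT agonist at 100 nM near EC80; beta-lactamase reporter measured by ratiometric fluorescence of a cleavable substrate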
S1P1 ag pot = S1P1 (human) agonism or agonism potentiation. 0.57% of 56,000 active. activation, % at 9.5 µM. P21453. S1P1 CRE-bla cells, forskolin, beta-lactamase FRET, potentiator mode; S1P1 agonist co-added at EC20, 2 nM; 100% = saturating reference agonist, 0% = basal;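 active = activation above a cutoff set at the mean activation of all tested compounds plus 3 SD, cut at about 54% in these data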;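 note: forskolin at 4 µM as EC80 and the EC20 agonist is SEW2871; 100% = SEW2871 at its EC100 plus forskolin at EC80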
* hit, by the source's call; / = not tested or not shown. Most compounds without a hit are left out; they make up all but 3% or so of the library.

SMILES | S1P3 agonist | HTR1A agonist | 5HT1E ag | 5HT1E antag | 5-HT1A blocker | S1P1 ag pot
O=C(Nc1ccc(-c2nc3ncccc3o2)cc1)c1ccco1 | -0.5 | 0.4 | -1.1 | -10.6 | 9.6 | /
CCOC(=O)C1CCN(C(=O)Cn2cc(C(=O)C3CC3)c3ccccc32)CC1 | -0.8 | -1.6 | -0.4 | 6.5 | 5.8 | -0.4
Cc1noc(C)c1C(=O)NCCCN1CCCC1=O | -0.9 | -3.9 | -0.2 | 7.7 | 16.5 | 3.2
Cn1c(N2CCOCC2)nc(-c2ccccc2)c1-c1ccccc1 | 1.2 | 2.0 | 20.4* | -5.8 | 0.4 | 5.1
Cc1ccc(C(c2nnnn2C(C)(C)C)N(Cc2ccco2)Cc2cccs2)cc1 (stereo not drawn) | -1.9 | -1.6 | 0.2 | -0.4 | 50.8* | -14.3
O=c1c2ccccc2c2ccccc2c(=O)n1CC1CCCO1 (stereo not drawn) | -1.4 | -2.7 | 0.2 | 34.8* | -6.2 | -4.0
Cc1nn(-c2nc3ccccc3s2)c(N)c1-c1ccccc1 | -0.7 | -0.6 | 0.8 | 18.2 | 16.2 | 95.3*
CCNc1nc2c(c(=O)n(C)c(=O)n2C)n1Cc1ccc(Cl)cc1 | -2.4 | 14.0 | 1.3 | 13.8 | 6.2 | 61.4*
N=c1n(CCN2CCCCC2)c2ccccc2n1CC(O)c1cccc(Br)c1 (stereo not drawn) | -0.8 | -5.0 | 0.3 | -1.2 | 54.1* | -1.3
CCOC(=O)C1CCCN(C(=O)c2cnn3c(C(F)F)cc(-c4ccc(C)cc4)nc23)C1 (stereo not drawn) | -1.3 | 0.8 | 3.2 | -7.7 | 46.7* | /
COc1ccc(-c2nc(-c3cccc(C)c3)no2)cc1OC | -0.1 | 0.1 | 0.7 | -0.5 | 6.2 | 108.5*
COCCSc1ccccc1C(=O)Nc1nncs1 | -0.8 | -2.2 | 0.3 | -4.6 | 1.1 | -4.1
CCCCN(C)CCNC(=O)c1ccc2c(c1)NC(=O)C(N1CCCCC1)S2 (stereo not drawn) | 0.1 | 1.1 | 3.0 | 1.0 | 8.3 | 17.8
Cc1sc(NC(=O)CSc2nc(N)n(CC(=O)c3ccccc3)n2)c(C#N)c1C | -0.2 | 0.1 | -0.2 | 13.9 | -9.9 | -37.1
Cc1ccc2c(c1)NC(=O)C(CC(=O)NCCCN1CCN(c3cc(C)ccc3C)CC1)O2 (stereo not drawn) | -0.9 | -1.7 | 0.9 | -6.7 | 47.3* | 10.1
COc1cc(NC(=O)c2cccc3c2C(=O)N(Cc2cccnc2)C3)cc(OC)c1OC | 1.6 | 2.5 | 0.6 | 29.8* | 17.8 | -24.9
COc1cccc(CNC(=O)Cn2cccc2)c1 | -0.5 | -2.1 | 23.8* | -7.8 | -2.5 | -1.7
Cc1c(-n2cc(C(=O)c3ccccc3O)cc(C#N)c2=O)c(=O)n(-c2ccccc2)n1C | 0.2 | 325.0* | 0.2 | -1.8 | -10.2 | 3.4
CCOC(=O)c1[nH]c(C)c(C(=O)Nc2cc(OC)ccc2OC)c1C | 0.1 | -3.3 | -0.6 | 48.7* | 19.7 | 4.6
COc1ccccc1-c1noc(-c2ccccc2)n1 | -0.3 | -1.7 | -1.2 | -6.8 | 20.3 | 24.6
COc1ccc(C(=O)C(CO)Oc2ccccc2OC)cc1OC (stereo not drawn) | 0.0 | -0.3 | 0.2 | 14.9 | -3.2 | 25.1
O=C(CN1CCN(c2ccccn2)CC1)Nc1ccc2ccccc2c1 | -0.5 | 0.2 | 0.1 | -5.7 | 5.4 | 5.7
COc1ccccc1-c1nn2c(-c3ccccc3Cl)nnc2s1 | -0.6 | -1.8 | -0.6 | -2.2 | 3.6 | /
Cn1c(=O)[nH]c(=O)c2c1nc(N1CCCCC1)n2CCCSc1nc2ccccc2s1 | 1.2 | 1.9 | 0.9 | 21.5 | -1.1 | -72.5
O=C(NC1(C(F)(F)F)C(=O)Nc2c1c(=O)[nH]c(=O)n2Cc1ccco1)C1CC1 (stereo not drawn) | -1.2 | -0.9 | -1.0 | -3.9 | 7.9 | -10.5
SMILES | S1P3 agonist | HTR1A agonist | 5HT1E ag | 5HT1E antag | 5-HT1A blocker | S1P1 ag pot
COc1ccc(C(c2nnnn2Cc2cccs2)N2CCN(c3ccccc3F)CC2)cc1 (stereo not drawn) | -1.7 | -2.5 | 0.3 | 2.1 | 32.5 | -6.5
COc1ccc(-c2nc(-c3cccc(C(F)(F)F)c3)no2)cc1OC | -1.9 | 0.7 | 0.1 | 10.8 | -1.5 | 75.0*
O=C(NCC1CCCO1)C1CCC(CNS(=O)(=O)c2ccccc2)CC1 (stereo not drawn) | -0.2 | -3.5 | 0.1 | -2.5 | -5.4 | -14.0
CSc1nc(-c2ccco2)cc(-c2ccccc2)c1C#N | -0.2 | -4.0 | -0.7 | 0.9 | -11.2 | -19.8
O=C(Cn1cnc2ccccc21)OCC(=O)N1CCc2ccccc2C1 | -1.5 | -1.2 | -0.7 | 15.8 | 1.8 | 8.2
CCOc1ccc(NC(=O)CCN2CCN(c3ccccc3)CC2)cc1 | -1.9 | 3.4 | 0.0 | 23.4 | 68.2* | -17.1
c1ccc(CNc2ncnc3nc[nH]c23)nc1 | -0.7 | -2.9 | -0.2 | 5.5 | -1.8 | 0.3
Cn1c(=O)oc2cc(S(=O)(=O)NCCC(=O)NC3CCCC3)ccc21 | 0.0 | -3.6 | 0.4 | -8.8 | -8.9 | 0.8
Cc1cc(N2CCN(c3nc4ccccc4s3)CC2)n2ncnc2n1 | -0.2 | 3.4 | 1.5 | 0.6 | -6.6 | 58.3*
COc1cccc(Cn2c(-c3nonc3N)nc3ccccc32)c1 | -0.2 | -2.0 | -0.3 | 39.0* | 46.0* | 6.8
O=C(CCCN1CCC(c2ccccc2)C1)c1ccc2c(c1)OCCO2 (stereo not drawn) | -0.3 | 5.8 | 7.8 | -1.1 | 81.8* | -9.9
COc1ccccc1N1CCN(CCCNC(=O)Nc2ccccc2C)CC1 | / | -0.3 | 2.7 | 8.6 | 82.3* | /
O=C(Nc1cccc(C(F)(F)F)c1)C1CCCN1S(=O)(=O)c1cccc2cccnc12 (stereo not drawn) | -0.1 | -1.8 | -0.8 | 5.5 | -9.9 | 71.2*
Cc1ccc(S(=O)(=O)N2CCOCC2)cc1C(=O)OCC(=O)N1CCc2ccccc2C1 | 0.2 | 3.4 | 0.2 | 4.5 | -3.0 | 22.1
CCOC(=O)/C=C/S(=O)(=O)c1ccc(NC(C)=O)cc1 | -2.0 | -2.7 | -1.3 | 89.2* | 98.4* | 151.7*
CC(c1nnnn1C1CCCCC1)N(Cc1ccccc1)Cc1cccnc1 (stereo not drawn) | -1.2 | 2.4 | -0.9 | -7.7 | 24.6 | 17.4
CC1(C)CC(=O)C(C=Nc2cccnc2)=C(O)C1 | -1.9 | 0.3 | 0.4 | 32.8* | 34.4 | -6.7
Cc1onc(-c2ccccc2Cl)c1C(=O)N1CCN(c2ccccc2)CC1 | -0.6 | 1.1 | 0.0 | -4.8 | 1.5 | -3.9
CCOC(=O)N1CCN(C(=O)CSc2nnc(Cc3cccn3C)n2CCc2ccccc2)CC1 | -0.6 | 0.2 | -0.1 | -10.8 | -5.7 | -15.0
Nc1c(NCc2ccccc2F)c(=O)[nH]c(=O)n1Cc1ccccc1 | / | 81.1* | -1.7 | 9.1 | 4.1 | /
CC1CCc2nc(NC(=O)CSc3nc4ccccc4o3)sc2C1 (stereo not drawn) | -0.3 | -2.5 | -0.5 | -4.4 | -3.2 | 75.9*
